Reference: ChEMBL document CHEMBL5360543, “Designed multiple ligands for the treatment of type 2 diabetes mellitus and its complications: Discovery of (5-arylidene-4-oxo-2-thioxothiazolidin-3-yl)alkanoic acids active as novel dual-targeted PTP1B/AKR1B1 inhibitors” (Eur J Med Chem, 2023)
Active and inactive are the calls of the source. The calls are words filed in the database; no cut-off is given here.

Assays:
[1] = target: Aldo-keto reductase family 1 member B1 (Homo sapiens, UniProt P15121); assay: Inhibition of human recombinant AKR1B1 expressed in Escherichia coli BL21(DE3)pLysS using L-idose as substrate by NADPH oxidation based absorbance analysis
[2] = target: T1, Tyrosine-protein phosphatase non-receptor type 1 (Homo sapiens) (UniProt P18031); assay: Inhibition of N-terminal polyHis-tagged human PTP1B1 (1 to 303 residues) expressed in Escherichia coli BL21(DE3)pLysS assessed as enzyme residual activity using pNPP as substrate at 5 uM by spectrophotometric analysis
T1 sequence (whole entry): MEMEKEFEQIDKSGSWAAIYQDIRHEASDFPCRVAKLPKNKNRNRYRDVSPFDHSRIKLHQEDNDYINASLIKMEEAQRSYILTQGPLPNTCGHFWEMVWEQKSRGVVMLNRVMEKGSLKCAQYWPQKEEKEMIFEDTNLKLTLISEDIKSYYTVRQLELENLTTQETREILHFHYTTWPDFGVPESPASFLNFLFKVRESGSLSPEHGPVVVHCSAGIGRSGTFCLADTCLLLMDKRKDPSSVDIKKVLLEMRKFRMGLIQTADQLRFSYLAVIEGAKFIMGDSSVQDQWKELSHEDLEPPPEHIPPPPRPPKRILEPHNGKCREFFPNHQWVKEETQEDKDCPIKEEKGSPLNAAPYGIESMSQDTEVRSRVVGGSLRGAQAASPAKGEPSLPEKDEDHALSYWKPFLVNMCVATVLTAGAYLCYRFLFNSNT
Method in brief: (§1)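 His-tagged human PTP1B (1–303) from E. coli BL21(DE3)pLysS, assayed in 0.075 M β,β-dimethylglutarate pH 7.0 with 1 mM EDTA, 0.1 mM DTT and pNPP. Reaction stopped with 0.1 M KOH; p-nitrophenol read at 400 nm. IC50 from 15–16 inhibitor concentrations in triplicate, normalized to control, fitted by nonlinear regression. Single-point residual activity at 5 µM.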

[3] = target: T2, Tyrosine-protein phosphatase non-receptor type 1 (Homo sapiens, UniProt P18031); assay: Inhibition of N-terminal polyHis-tagged human PTP1B1 (1 to 303 residues) expressed in Escherichia coli BL21(DE3)pLysS using pNPP as substrate by spectrophotometric analysis; method in brief: as §1
T2 sequence (P18031 whole entry): T1 sequence (whole entry)

[4] = target: T3, Tyrosine-protein phosphatase non-receptor type 2 (Homo sapiens, UniProt P17706); assay: Inhibition of N-terminal polyHis-tagged human recombinant TC-PTPb (1 to 415 residues) expressed in Escherichia coli BL21(DE3)pLysS
T3 sequence (P17706 whole entry): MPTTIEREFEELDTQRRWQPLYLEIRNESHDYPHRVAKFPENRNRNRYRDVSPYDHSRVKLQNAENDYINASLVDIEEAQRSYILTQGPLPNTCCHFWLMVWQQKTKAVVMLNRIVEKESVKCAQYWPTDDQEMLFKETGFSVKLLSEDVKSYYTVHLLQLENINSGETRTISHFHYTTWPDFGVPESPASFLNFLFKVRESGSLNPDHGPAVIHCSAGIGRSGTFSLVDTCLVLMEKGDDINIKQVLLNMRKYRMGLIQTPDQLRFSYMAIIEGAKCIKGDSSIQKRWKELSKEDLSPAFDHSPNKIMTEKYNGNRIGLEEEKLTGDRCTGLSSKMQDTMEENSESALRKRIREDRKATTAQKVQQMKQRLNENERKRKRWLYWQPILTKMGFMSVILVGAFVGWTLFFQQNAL

[5] = target: T1, Tyrosine-protein phosphatase non-receptor type 1 (Homo sapiens); assay: Reversible inhibition of N-terminal polyHis-tagged human PTP1B1 (1 to 303 residues) expressed in Escherichia coli BL21(DE3)pLysS using pNPP as substrate pretreated with enzyme for 60 mins followed by 400-fold dilution with buffer containing substrate and measured after 15 mins by spectrophotometric analysis; conditions: time 75.0 min
Method in brief: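 PTP1B incubated 60 min at 37 °C with saturating inhibitor, then diluted 400-fold into assay buffer containing 2.5 mM pNPP. Stopped after 15 min with 0.2 M KOH; absorbance read at 400 nm. Normalized to enzyme diluted with DMSO; mean ± SEM (n = 3).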

[6] = target: T2, Tyrosine-protein phosphatase non-receptor type 1; assay: Mixed non-competitive inhibition of N-terminal polyHis-tagged human PTP1B1 (1 to 303 residues) expressed in Escherichia coli BL21(DE3)pLysS assessed as apparent dissociation constant for EI complex using pNPP as substrate by Lineweaver-Burk plot analysis
Method in brief: (§2)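 PTP1B initial pNPP hydrolysis rates measured at seven pNPP concentrations (0.5–25 mM) and at least three inhibitor concentrations, in triplicate. Data fitted to Michaelis–Menten; KM and Vmax dependence on inhibitor analysed by Lineweaver–Burk plots.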

[7] = target: T2, Tyrosine-protein phosphatase non-receptor type 1; assay: Mixed non-competitive inhibition of N-terminal polyHis-tagged human PTP1B1 (1 to 303 residues) expressed in Escherichia coli BL21(DE3)pLysS assessed as apparent dissociation constant for ESI complex using pNPP as substrate by Lineweaver-Burk plot analysis; method in brief: as §2
[8] = test system: C2C12; assay: Cytotoxicity against mouse C2C12 cells assessed as reduction in cell viability at 20 uM incubated for 24 hrs by MTT assay; type: toxicity, cell-based; conditions: c2c12, 24 h
Method in brief: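 C2C12 myoblasts were differentiated for 96 h in DMEM with 2% horse serum, then held 24 h in complete medium with 20 µM compound, DMSO vehicle as control. MTT 0.5 mg/mL was added, cells lysed in DMSO, absorbance read, and values normalized to vehicle. Quadruplicate, mean ± SD (n = 4).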

[9] = target: T4, Tyrosine-protein phosphatase non-receptor type 1 (Mus musculus) (UniProt P35821); assay: Inhibition of PTP1B in mouse C2C12 cells assessed as increase in Akt phosphorylation by measuring increase in ratio of pAkt to Akt at 20 uM treated for 15 mins by western blot analysis; type: cell-based
T4 sequence (whole entry): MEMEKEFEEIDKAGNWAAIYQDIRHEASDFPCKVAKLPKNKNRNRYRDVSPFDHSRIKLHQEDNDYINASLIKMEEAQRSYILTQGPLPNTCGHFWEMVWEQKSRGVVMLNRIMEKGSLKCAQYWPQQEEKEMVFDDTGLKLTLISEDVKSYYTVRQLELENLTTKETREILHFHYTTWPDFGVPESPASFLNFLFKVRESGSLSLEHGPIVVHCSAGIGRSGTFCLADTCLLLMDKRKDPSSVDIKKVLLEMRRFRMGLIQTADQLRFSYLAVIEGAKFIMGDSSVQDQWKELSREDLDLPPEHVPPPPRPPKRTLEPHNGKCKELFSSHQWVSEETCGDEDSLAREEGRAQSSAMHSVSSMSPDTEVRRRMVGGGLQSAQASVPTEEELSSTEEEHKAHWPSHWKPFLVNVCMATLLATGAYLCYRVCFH
Method in brief: (§3)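 C2C12 cells starved 24 h, then given 10 nM insulin, 20 µM compound, or both, for 15 min. Washed in cold PBS, lysed in 1X Laemmli buffer, run on SDS-PAGE, blotted to PVDF. Probed with antibodies to phospho-Akt and total Akt, with actin as loading control. Bands quantified; triplicate, mean ± SD (n = 3).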

[10] = target: T4, Tyrosine-protein phosphatase non-receptor type 1 (Mus musculus); assay: Inhibition of PTP1B in mouse C2C12 cells assessed as potentiation of insulin-induced Akt phosphorylation by measuring increase in ratio of pAkt to Akt at 20 uM treated for 15 mins in presence of insulin by western blot analysis; type: cell-based; method in brief: as §3

Which IC50 [1] does the source give for `O=C(O)CN1C(=O)/C(=C/c2ccc(OCCCc3ccccc3)cc2)SC1=S` here?
Its IC50 is 260 nM.

And the Activity [2]?
Its Activity is 79%.

For `O=C(O)CCN1C(=O)/C(=C/c2cccc(OCCCc3ccccc3)c2)SC1=S`, which IC50 [1] is on record?
Its IC50 is 1200 nM.

What about the Activity [2] of the same compound?
Its Activity is 67.6%.

Which IC50 [1] does the source give for `O=C(O)CCN1C(=O)/C(=C/c2ccc(OCCCCc3ccccc3)cc2)SC1=S` here?
Its IC50 is 60700 nM.

What about the IC50 [3] of the same compound?
Its IC50 is 2900 nM.

What about the IC50 [4] of the same compound?
Its IC50 is 9100 nM.

What about the inhibition [5] of the same compound?
Its inhibition is “Active”.

What about the Ki [6] of the same compound?
The Ki was 600 nM.

What about the Ki [7] of the same compound?
The Ki was 2400 nM.

And the Activity [8]?
Its Activity is “Non-Toxic”.

And the inhibition [9]?
Its inhibition is “Active”.

What about the inhibition [10] of the same compound?
The inhibition was “Active”.
